According to ChEMBL document CHEMBL1133021, “1,3,5-Trialkyl-2,4,6-triiodobenzenes: novel X-ray contrast agents for gastrointestinal imaging” (J Med Chem, 2000):

Tests used:
Cricetinae gen. sp. [1] = assay: Number of hamsters (male) with follicular cell necrosis over the total number of tested at 4.56 g/kg of compound in iodinated form administered orally; 0/5; assay type: functional, Cricetulus griseus
Cricetinae gen. sp. [2] = assay: Number of hamsters (male) with follicular cell mitotic figures above the control value, to that of total number of tested at 4.56 g/kg of compound in iodinated form administered orally; 0/5; assay type: functional, Cricetulus griseus
Cricetinae gen. sp. [3] = assay: Number of hamsters (male) with follicular cell dilation over the total number of tested at 4.56 g/kg of compound in iodinated form administered orally; 0/5; assay type: functional, Cricetulus griseus
Cricetinae gen. sp. [4] = assay: Number of hamsters (female) with follicular cell dilation over the total number of tested at 4.56 g/kg of compound in iodinated form administered orally; 1/3; assay type: functional, Cricetulus griseus
Cricetinae gen. sp. [5] = assay: Number of hamsters (female) with follicular cell necrosis over the total number of tested at 4.56 g/kg of compound in iodinated form administered orally; 1/6; assay type: functional, Cricetulus griseus
Cricetinae gen. sp. [6] = assay: Number of hamsters (male) with follicular cell necrosis over the total number of tested at 4.56 g/kg of compound in iodinated form administered orally; 0/3; assay type: functional, Cricetulus griseus
Cricetinae gen. sp. [7] = assay: Number of hamsters (female) with follicular cell mitotic figures above the control value, to that of total number of tested at 4.56 g/kg of compound in iodinated form administered orally; 1/3; assay type: functional, Cricetulus griseus
Cricetinae gen. sp. [8] = assay: Number of hamsters (male) with follicular cell dilation over the total number of tested at 4.56 g/kg of compound in iodinated form administered orally; 1/3; assay type: functional, Cricetulus griseus
Cricetinae gen. sp. [9] = assay: Number of hamsters (male) with follicular cell mitotic figures above the control value, to that of total number of tested at 4.56 g/kg of compound in iodinated form administered orally; 1/3; assay type: functional, Cricetulus griseus
Mus musculus [10] = assay: Mortality observed in mouse tested for murine toxicity after a single dose of compound (8.49 g/kg) containing iodinated form (4.56 g/kg) of it, administered as 40 mL/kg solution; 0/3; assay type: functional
Method in brief: (§1)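 Mice, 3 per dose group, received a single oral dose of the test agent as a mineral oil-in-water emulsion. Doses were 10, 20 or 40 mL/kg, about 1-, 2- and 4-fold the anticipated human dose of 114 mg I/mL. Emulsion vehicle alone at 40 mL/kg was the control. Clinical signs and mortality were checked several times on the dosing day, then daily for 7 days. Body weight was taken at 24 h and 1 week, and survivors were necropsied on day 7. Read-out was deaths over animals dosed.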

Mus musculus [11] = assay: Toxicity in mice evaluated, after a single dose of compound containing 1.14 g/kg of iodinated form administered as 10 mL/kg solution; NT=No toxicity; assay type: organism-based; details: in vivo, 1140 mg/kg; method in brief: as §1
Mus musculus [12] = assay: Toxicity in mice evaluated, after a single dose of compound containing 2.28 g/kg of iodinated form administered as 20 ml/kg solution; NT=No toxicity; assay type: organism-based; details: in vivo, 2280 mg/kg; method in brief: as §1
Mus musculus [13] = assay: Mortality observed in mouse tested for murine toxicity, 7 days after a single dose of compound containing 3.27g/kg of iodinated form, administered as 20 ml/kg solution; assay type: functional; method in brief: as §1
Mus musculus [14] = assay: Mortality observed in mouse tested for murine toxicity, 7 days after a single dose of compound containing 6.53 g/kg of iodinated form, administered as 40 mL/kg solution; assay type: functional; method in brief: as §1
Mus musculus [15] = assay: Mortality observed in mouse tested for murine toxicity after a single dose of compound (12.5 g/kg) containing iodinated form (3.81 g/kg) of it, administered as 10 mL/kg solution; 3/3; assay type: functional
Mus musculus [16] = assay: Mortality observed in mouse tested for murine toxicity after a single dose of compound (2.80 g/kg) containing iodinated form (0.853 g/kg) of it, administered as 10 mL/kg solution; 1/3; assay type: functional
Mus musculus [17] = assay: Mortality observed in mouse tested for murine toxicity after a single dose of compound (5.34 g/kg) containing iodinated form (1.63 g/kg) of it, administered as 10 mL/kg solution; 3/3; assay type: functional
Mus musculus [18] = assay: Mortality observed in mouse tested for murine toxicity after a single dose of compound (6.26 g/kg) containing iodinated form (1.91 g/kg) of it, administered as 10 mL/kg solution; 1/3; assay type: functional
Cricetinae gen. sp. [19] = assay: Number of hamsters (female) with follicular cell dilation over the total number of tested at 4.56 g/kg of compound in iodinated form administered orally; 3/3; assay type: functional, Cricetulus griseus
Cricetinae gen. sp. [20] = assay: Number of hamsters (female) with follicular cell necrosis over the total number of tested at 4.56 g/kg of compound in iodinated form administered orally; 0/3; assay type: functional, Cricetulus griseus
Cricetinae gen. sp. [21] = assay: Number of hamsters (male) with follicular cell necrosis over the total number of tested at 4.56 g/kg of compound in iodinated form administered orally; 3/3; assay type: functional, Cricetulus griseus
Cricetinae gen. sp. [22] = assay: Number of hamsters (female) with follicular cell mitotic figures above the control value, to that of total number of tested at 4.56 g/kg of compound in iodinated form administered orally; 3/3; assay type: functional, Cricetulus griseus
Cricetinae gen. sp. [23] = assay: Number of hamsters (male) with follicular cell dilation over the total number of tested at 4.56 g/kg of compound in iodinated form administered orally; 3/3; assay type: functional, Cricetulus griseus
Cricetinae gen. sp. [24] = assay: Number of hamsters (male) with follicular cell mitotic figures above the control value, to that of total number of tested at 4.56 g/kg of compound in iodinated form administered orally; 3/3; assay type: functional, Cricetulus griseus
Cricetulus griseus [25] = species: Cricetulus griseus; assay: Compound (4 uM) was evaluated for the half-life period in hamster after incubation with microsomes for 60 min; assay type: functional; details: Microsome
Method in brief: (§2)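 Liver microsomes from male Sprague-Dawley rat, male golden Syrian hamster or human, incubated with substrate at 4 µM. Duplicate incubates were sampled at 0, 15, 30 and 60 min, quenched with saturated zinc sulfate and extracted with propan-2-ol. Samples were analysed by isocratic reversed-phase C8 HPLC (65% i-PrOH/water, 0.1% TFA). Values were normalized to the 0 min control to derive half-life (n = 2).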

Cricetulus griseus [26] = species: Cricetulus griseus; assay: Percent of compound (40 uM) present in unmetabolized form in hamsters after incubation with microsomes for 60 min; assay type: functional; details: Microsome
Method in brief: (§3)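 Substrate at 40 µM was incubated 60 min with male Sprague-Dawley rat or male golden Syrian hamster liver microsomes, in duplicate, with sampling at 0, 15, 30 and 60 min. Aliquots were zinc sulfate-quenched, propan-2-ol-extracted and run on isocratic reversed-phase C8 HPLC. Intact drug is expressed relative to 0 min control values.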

Rattus norvegicus [27] = species: Rattus norvegicus; assay: Compound (4 uM) was evaluated for the half-life period in rats after incubation with microsomes for 60 min; assay type: functional; details: Microsome; method in brief: as §2
Rattus norvegicus [28] = species: Rattus norvegicus; assay: Percent of compound (40 uM) present in unmetabolized form in rats after incubation with microsomes for 60 min; assay type: functional; details: Microsome; method in brief: as §3
Mus musculus [29] = assay: Mortality observed in mouse tested for murine toxicity after a single dose of compound (7.00 g/kg) containing iodinated form (4.56 g/kg) of it, administered as 40 mL/kg solution; 0/3; assay type: functional; method in brief: as §1
Homo sapiens = species: Homo sapiens; assay: Compound (4 uM) was evaluated for the half-life period in humans after incubation with microsomes for 60 min; details: Microsome

With `CC(C)CCCCCc1c(I)c(CCCCCC(C)C)c(I)c(CCCCCC(C)C)c1I` the Necrosis (Cricetinae gen. sp. [1]) was 0, the Mitotic figures (Cricetinae gen. sp. [2]) was 0 and the Dilation (Cricetinae gen. sp. [3]) was 0.

`CCCCCCc1c(I)c(CCCCCC)c(I)c(CCCCCC)c1I` gave a Dilation (Cricetinae gen. sp. [4]) of 0, a Necrosis (Cricetinae gen. sp. [5]) of 0 and a Necrosis (Cricetinae gen. sp. [6]) of 0. The Mitotic figures (Cricetinae gen. sp. [7]) was 0, the Dilation (Cricetinae gen. sp. [8]) was 1 and the Mitotic figures (Cricetinae gen. sp. [9]) was 1. The Mortality (Mus musculus [10]) was 0 number of descendants/number of tested, the Toxicity (Mus musculus [11]) was “Not toxic” and the Toxicity (Mus musculus [12]) was “Not toxic”.

In the case of `CCOC(=O)CCCCCCCCC(C)c1ccc(I)cc1` (configuration not stated) [IOPHENDYLATE], the Mortality (Mus musculus [13]) is reported as 100%, the Mortality (Mus musculus [14]) is reported as 100% and the Mortality (Mus musculus [15]) is reported as 3 number of descendants/number of tested. For the same compound, the Mortality (Mus musculus [16]) was 1 number of descendants/number of tested, the Mortality (Mus musculus [17]) was 3 number of descendants/number of tested and the Mortality (Mus musculus [18]) was 1 number of descendants/number of tested.

`CCCCCCC(C)Oc1c(I)cc(I)cc1I` (configuration not stated) was tested, and the Dilation (Cricetinae gen. sp. [19]) was 3, the Necrosis (Cricetinae gen. sp. [20]) was 0 and the Necrosis (Cricetinae gen. sp. [21]) was 2. The Mitotic figures (Cricetinae gen. sp. [22]) was 3, the Dilation (Cricetinae gen. sp. [23]) was 3 and the Mitotic figures (Cricetinae gen. sp. [24]) was 3. The T1/2 (Cricetulus griseus [25]) was 15 min, the Intact (Cricetulus griseus [26]) was 73% and the T1/2 (Rattus norvegicus [27]) was 36 min. The Intact (Rattus norvegicus [28]) was 73%, the Mortality (Mus musculus [29]) was 0 number of descendants/number of tested and the Toxicity (Mus musculus [11]) was “Not toxic”. The Toxicity (Mus musculus [12]) was “Not toxic” and the T1/2 (Homo sapiens) was 132 min.
